Bioassay records deposited in PubChem BioAssay by several laboratories.
UPR CHOP act – activators of apoptotic arm of unfolded protein response (CHOP). 330,000 compounds, 0.34% hits. CHO-CHOP luciferase reporter, UPR activation, luminescence; percent of tunicamycin response over DMSO baseline. activation, % at 10 µM;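 active = at 10 µM dose, activation of 40% or more, normalized to positive control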;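 note: 100% = tunicamycin at 10 µg/mL and 0% = DMSO alone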
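assay system = CHO CHOP reporter cells | amount = 500 CHO-CHOP cells per well | buffer or medium = F12 with 10% FBS | incubation = 16-18 h cell attachment, then 6 h compound exposure, 37 °C | detection = luminescence read with Steady-Glo | read-out = percent activation relative to tunicamycin control | controls = tunicamycin high control, DMSO low control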
NOD2-RIPK2 inh – inhibitors of human NOD2-RIPK2 interaction. CHO BLA complementation NOD2-RIPK2, CCF4 ratio. 360,000 compounds, 0.38% hits. inhibition, % at 4.98 µM; in the data active = inhibition above about 21%;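 note: 0% = vehicle only and 100% = reference blocker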
TLR9-MyD88 block – inhibitors of human TLR9-MyD88 binding; CHO BLA complementation TLR9-MyD88, CCF4 FRET ratio; 340,000 compounds, 0.21% hits; inhibition, % at 4.98 µM; AID 504734;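 active = inhibition above the mean over all tested compounds plus 3 SD, cut at about 21% in these data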;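 note: 0% = DMSO only wells and 100% = clavulanate BLA inhibitor control wells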
UPR XBP1 act – activators of adaptive arm of unfolded protein response (XBP1); CHO-XBP1 luciferase reporter, IRE1-XBP1 UPR activation, luminescence; percent of tunicamycin response, DMSO as zero; activation, % at 20 µM; 330,000 compounds, 0.33% hits; AID 463104;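 active = versus positive control, 20 µM dose yields 30% or more activation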;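 note: 100% = tunicamycin at 10 µg/mL and 0% = DMSO only wells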
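Assay system: CHO-XBP1 luciferase reporter cells; Schedule: 6 h treatment, 37 °C; Detection: glow luminescence from Steady-Glo reagent; Benchmarks: high control tunicamycin 10 µg/mL final, low control DMSO vehicle only.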
TLR4-MyD88 BLA – blocks binding of human TLR4 to MyD88; HeLa CL3-4 TLR4/MyD88 BLA complementation, FRET ratio; inhibition, % at 8.4 µM; 200,000 compounds, 0.18% hits; AID 861; in the data active = inhibition above about 25%;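 note: 0% = vehicle and 100% = reference inhibitor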
CHOP inh – blocks CHOP induction under ER stress | CHO-K1 CHOP-promoter luciferase, tunicamycin-induced, 15-18 h | inhibition, % at 10 µM | 220,000 compounds, 3.8% hits;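 active = compounds that reduced the stress-induced luciferase reporter signal by more than about 70% of percent inhibition, limit read from the data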;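 note: 0% = tunicamycin plus vehicle and 100% = wells without tunicamycin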
UPR CHOP confirm – apoptotic UPR (CHOP) activation, confirmed. shares compounds with UPR CHOP act. CHO-CHOP cells, CHOP-luciferase reporter luminescence; percent of tunicamycin response, DMSO as zero. activation, % at 10 µM. 1,000 compounds, 64% hits; in the data active = activation above about 33%;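 note: 0% = DMSO wells and 100% = tunicamycin 10 µg/mL wells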
An asterisk follows results filed as active; x = no result given. This excerpt belongs to a sample that is enriched for hits.

SMILES	UPR CHOP act	NOD2-RIPK2 inh	TLR9-MyD88 block	UPR XBP1 act	TLR4-MyD88 BLA	CHOP inh	UPR CHOP confirm
Cc1sc2ncnc(N/N=C/c3cccc(O)c3)c2c1C	7	-7	-14	1	-7	31	x
CCOC(=O)C1=C(C)N=c2s/c(=C\c3ccc(C(=O)O)cc3)c(=O)n2C1c1ccc(F)cc1 (configuration not stated)	0	-1	-2	8	x	x	x
CCOC(=O)c1c(C)oc2c1c(C(c1cccnc1)N1CCCCC1)c(O)c1ccccc12 (configuration not stated)	114*	2	0	11	6	17	182*
CCOC(=O)/C(C#N)=C/c1cc2cc(C)c(C)cc2nc1Cl	4	7	7	-1	x	-4	x
CC(C)N=c1scc(-c2cccs2)n1/N=C/c1ccc(O)c(O)c1O	212*	3	14	37*	-13	106*	150*
CCOC(=O)CN1C(=O)Nc2ccc(Br)cc2C1c1ccccc1 (configuration not stated)	-1	-1	6	2	-7	28	x
Cc1ccc(S(=O)(=O)N2C[C@]3(O)C[C@@H]4C(=O)N(c5ccccc5)C(=O)[C@@H]4C[C@]3(OC(=O)NCC3CCCCC3)C2)cc1	x	1	-6	x	x	x	x
COc1ccc(C(=O)Nc2ccccc2C(=O)N/N=C/c2ccccn2)cc1OC	101*	-16	x	9	x	51	100*
O=C(CCc1ccc(O)c(O)c1)N/N=C/c1ccc2c(c1)OCO2	49*	8	5	34*	x	x	9
Cc1cccc(OCCN2CSC(=S)N(C)C2)c1	59*	-5	-2	6	-11	-68	35*
COC(=O)Oc1ccc(/C=C/C(=O)OC(C)C)cc1OC(=O)OC	131*	5	-8	14	-4	1	61*
O=C(CCl)Nc1cccc(S(=O)(=O)NC2=NCCCCC2)c1	167*	-6	-7	20	x	x	81*
CCN(CC)Cc1c(O)ccc2c1O/C(=C\C=C\c1ccccc1)C2=O	69*	13	15	-1	x	0	2
Cc1cnc(NC(=O)Cc2ccccc2Cl)s1	2	1	-7	-6	x	x	x
Cc1ccc(C)c2sc(N3CCN(C(=O)c4ccc([N+](=O)[O-])o4)CC3)nc12	83*	6	4	7	x	x	61*
Cc1ccccc1-c1nc(NCCN(C)C)nc2ccsc12	x	6	x	x	x	x	x
Cc1ccc(C(C[N+](=O)[O-])Sc2ccc(N)cc2)cc1 (configuration not stated)	117*	2	-6	-4	x	-9	-6
O=C1c2ccccc2C(=O)N1Nc1ccccc1	0	0	3	-2	6	17	x
Cc1cc(OCc2nnc(SCC(=O)OC3CCCCC3)o2)ccc1Cl	0	4	-2	-2	-9	37	x
O=[N+]([O-])c1ccc2nc(Cl)nc(-c3ccccc3)c2c1	106*	-3	12	16	x	x	87*
COC(=O)c1cc(=O)n(CCc2ccc(OC)c(OC)c2)c(=Nc2ccc(F)c(Cl)c2)s1	41*	-4	2	13	15	-22	63*
CC(C)(C)OC(=O)N[C@@H](Cc1ccccc1)C(=O)N[C@@H](CO)[C@H](O)[C@@H]1C[C@@H]1C(=O)NC1CCCCC1	1	2	3	1	x	x	x
CC1CCN(c2nc(-c3ccncc3)nc3ccccc23)CC1	0	1	1	3	-1	13	x
O=c1[nH]c2cc3c(cc2cc1C(c1nnnn1Cc1ccccc1)N1CCCc2ccccc21)OCO3 (configuration not stated)	265*	x	x	12	2	25	2
O=C(N/N=C/c1ccccn1)c1sc2ccccc2c1Cl	179*	-7	13	11	x	-38	104*
SMILES	UPR CHOP act	NOD2-RIPK2 inh	TLR9-MyD88 block	UPR XBP1 act	TLR4-MyD88 BLA	CHOP inh	UPR CHOP confirm
O=[N+]([O-])c1ccc(NN=Cc2cccc([N+](=O)[O-])c2)cc1	x	-6	1	x	x	x	x
Clc1ccc(-c2nc(N3CCCCC3)nc3ccccc23)cc1	-2	8	9	-3	14	9	x
Cc1nc2scc(-c3ccccc3)c2c(=O)n1N=C1C=CC(=O)C=C1	90*	x	x	-7	7	110*	13
Cc1cc(Nc2ccccc2)nc(NCc2ccccc2)n1	6	4	2	2	5	16	x
O=C1N(c2ccccc2)c2ccccc2[C@]12C[C@H](O)CO2	x	0	x	x	x	x	x
Cc1ccc(-c2nn(-c3ccccc3)cc2NC(=O)CCl)cc1	82*	-6	-9	-5	19	104*	0
O=C1c2ccccc2C(=O)N1c1nccs1	x	-7	1	x	x	x	x
COc1ccc(C(C[N+](=O)[O-])c2c(C)[nH]n(-c3ccccc3)c2=O)cc1 (configuration not stated)	89*	2	8	-7	x	x	0
CC(C)c1nc2sc3c(NCc4ccccc4)ncnc3c2c2c1COC(C)(C)C2	-3	-14	-2	7	-9	65	x
COc1ccc(Nc2nnc(SCC(=O)N(CC(C)C)C3CCS(=O)(=O)C3)s2)cc1 (configuration not stated)	x	-2	-1	x	x	x	x
O=C(NC1CCCC1)C(c1ccc(Cl)cc1)N(Cc1ccc(F)cc1)C(=O)CCl (configuration not stated)	113*	-10	-3	8	9	46	88*
CCCCOc1ccc(N2C(=O)CC(N(O)c3ccccc3)C2=O)cc1 (configuration not stated)	146*	4	4	4	-9	8	165*
Cc1cccc(Nc2nc(NCC3CCCO3)nc(N)c2[N+](=O)[O-])c1 (configuration not stated)	1	2	-11	1	-22	50	x
Cn1c(Oc2ccncc2)nc2cc(-c3ccsc3)sc2c1=O	x	-17	x	x	x	x	x
O=C(NC(=S)Nc1ccc(NC(=O)c2cccs2)cc1)c1ccco1	3	-7	8	0	7	19	x
CCc1ccccc1NC(=S)N=Nc1c(O)n(C)c2ccc(S(=O)(=O)N3CCOCC3)cc12	51*	-10	0	0	-6	-69	53*
COc1ccccc1-c1cnc(C(O)c2ccc(Cl)c(Cl)c2)[nH]1 (configuration not stated)	x	6	x	x	x	x	x
CC1(C)CC2(OC2c2ccccc2[N+](=O)[O-])C(=O)c2ccccc21 (configuration not stated)	x	-1	6	x	x	x	x
CCN(CC)c1ccc(/C=C2\C(=O)N(c3nnc(C)c(=O)[nH]3)N=C2C)cc1	221*	-12	9	-1	x	-150	832*
Cc1[nH]c2c(C)cccc2c1CCNC(=O)c1ccc2c(c1[N+](=O)[O-])C(=O)c1ccccc1C2=O	48*	-8	7	2	-15	-1	40*
O=C(Nc1cccc(C(=O)N2CCOCC2)c1)C1CCCCC1	x	-6	x	x	x	x	x
Oc1ccc(/C=N/N2CCCCC2)cc1O	179*	4	-6	5	x	x	38*
CC1(C)C(=O)Nc2ccccc2N1C(=O)Cn1ncc(Cl)c(Cl)c1=O	50*	-4	5	2	x	-104	4
